Results on six molecules are retold here after ChEMBL document CHEMBL3588829, “Dehydro-β-proline Containing α4β1 Integrin Antagonists: Stereochemical Recognition in Ligand-Receptor Interplay” (ACS Med Chem Lett, 2015).

Test [1] deals with T1, Integrin alpha-4/beta-1 (Homo sapiens, UniProt P05556+P13612). Description: Inhibition of human alpha4beta1 integrin expressed in human Jurkat cells assessed as inhibition of cell adhesion to VCAM-1. The format is cell-based. An outline of the steps: (§1)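 Cell adhesion inhibition assay, run on Jurkat with VCAM-1, RPMI8866, K562 or SK-MEL-24 cells. Each experiment was run in quadruplicate and repeated at least three times.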
T1 sequence (P05556 whole entry, one chain of several): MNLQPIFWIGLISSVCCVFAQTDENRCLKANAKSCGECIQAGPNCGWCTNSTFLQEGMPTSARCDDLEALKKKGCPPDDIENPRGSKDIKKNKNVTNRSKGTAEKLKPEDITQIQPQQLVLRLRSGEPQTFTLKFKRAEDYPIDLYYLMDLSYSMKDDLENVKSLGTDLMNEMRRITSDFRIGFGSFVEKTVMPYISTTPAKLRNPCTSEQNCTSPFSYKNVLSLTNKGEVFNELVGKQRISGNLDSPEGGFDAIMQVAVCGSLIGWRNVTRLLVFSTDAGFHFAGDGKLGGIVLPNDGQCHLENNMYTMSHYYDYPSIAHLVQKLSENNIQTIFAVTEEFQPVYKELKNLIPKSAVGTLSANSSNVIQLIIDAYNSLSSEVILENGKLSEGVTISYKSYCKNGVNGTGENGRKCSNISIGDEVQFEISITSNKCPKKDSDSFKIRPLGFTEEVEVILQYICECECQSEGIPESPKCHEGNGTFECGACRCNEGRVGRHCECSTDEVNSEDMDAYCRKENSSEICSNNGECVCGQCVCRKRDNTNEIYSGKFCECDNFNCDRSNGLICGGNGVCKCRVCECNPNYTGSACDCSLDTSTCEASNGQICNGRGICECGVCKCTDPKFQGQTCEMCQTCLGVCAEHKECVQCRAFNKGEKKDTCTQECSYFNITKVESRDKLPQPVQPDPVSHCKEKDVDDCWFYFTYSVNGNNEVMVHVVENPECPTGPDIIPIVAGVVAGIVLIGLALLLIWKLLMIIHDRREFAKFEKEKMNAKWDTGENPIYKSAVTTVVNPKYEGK

Test [2] deals with Integrin alpha-5/beta-1 (Homo sapiens, UniProt P05556+P08648). The test can be described thus: Inhibition of human alpha5beta1 integrin expressed in human K-562 cells assessed as inhibition of cell adhesion to fibronectin. It counts as cell-based, K562. The gist of the method: as §1
Chain of Integrin alpha-5/beta-1 (P05556 21-798 limits assumed): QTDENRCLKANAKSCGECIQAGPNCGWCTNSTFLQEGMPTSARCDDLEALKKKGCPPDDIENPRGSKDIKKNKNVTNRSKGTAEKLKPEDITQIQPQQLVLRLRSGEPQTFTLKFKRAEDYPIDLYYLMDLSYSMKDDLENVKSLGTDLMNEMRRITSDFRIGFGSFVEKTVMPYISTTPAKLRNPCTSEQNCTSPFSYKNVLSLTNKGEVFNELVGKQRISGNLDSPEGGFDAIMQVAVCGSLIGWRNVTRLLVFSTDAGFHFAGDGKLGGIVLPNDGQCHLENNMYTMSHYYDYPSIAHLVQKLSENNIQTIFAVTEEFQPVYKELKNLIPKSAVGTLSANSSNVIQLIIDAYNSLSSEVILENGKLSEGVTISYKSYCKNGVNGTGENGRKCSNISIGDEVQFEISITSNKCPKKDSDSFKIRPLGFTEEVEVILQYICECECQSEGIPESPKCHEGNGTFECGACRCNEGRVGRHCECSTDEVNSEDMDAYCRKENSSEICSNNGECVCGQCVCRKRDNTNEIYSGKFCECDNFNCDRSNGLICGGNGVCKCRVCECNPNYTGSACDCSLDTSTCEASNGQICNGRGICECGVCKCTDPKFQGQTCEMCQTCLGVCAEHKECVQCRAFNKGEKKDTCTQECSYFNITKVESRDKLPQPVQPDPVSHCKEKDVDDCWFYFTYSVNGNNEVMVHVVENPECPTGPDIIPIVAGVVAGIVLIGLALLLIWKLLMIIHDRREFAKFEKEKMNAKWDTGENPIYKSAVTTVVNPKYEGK
Chain of Integrin alpha-5/beta-1 (P08648 42-894 limits assumed): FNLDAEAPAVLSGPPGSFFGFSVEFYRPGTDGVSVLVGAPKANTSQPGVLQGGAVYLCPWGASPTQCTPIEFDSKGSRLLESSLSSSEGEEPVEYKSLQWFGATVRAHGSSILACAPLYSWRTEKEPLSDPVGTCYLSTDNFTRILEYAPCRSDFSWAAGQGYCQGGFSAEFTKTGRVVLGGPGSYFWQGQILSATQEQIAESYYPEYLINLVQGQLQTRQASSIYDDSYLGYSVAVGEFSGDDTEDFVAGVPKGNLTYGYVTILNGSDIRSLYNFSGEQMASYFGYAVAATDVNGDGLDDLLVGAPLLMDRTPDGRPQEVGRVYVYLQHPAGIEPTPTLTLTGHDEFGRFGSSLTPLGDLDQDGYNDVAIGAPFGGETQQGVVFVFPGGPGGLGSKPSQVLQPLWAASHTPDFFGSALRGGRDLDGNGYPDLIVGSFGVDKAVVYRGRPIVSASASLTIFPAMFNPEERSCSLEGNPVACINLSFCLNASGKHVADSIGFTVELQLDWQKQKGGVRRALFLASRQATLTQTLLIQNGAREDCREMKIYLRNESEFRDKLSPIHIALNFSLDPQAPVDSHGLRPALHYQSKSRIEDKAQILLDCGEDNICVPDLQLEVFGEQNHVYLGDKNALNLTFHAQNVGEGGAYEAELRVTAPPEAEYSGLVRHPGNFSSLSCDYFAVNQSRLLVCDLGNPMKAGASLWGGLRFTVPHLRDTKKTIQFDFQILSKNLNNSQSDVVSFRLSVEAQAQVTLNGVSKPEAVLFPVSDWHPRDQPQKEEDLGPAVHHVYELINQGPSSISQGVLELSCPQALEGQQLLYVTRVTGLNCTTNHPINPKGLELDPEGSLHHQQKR
Chain of Integrin alpha-5/beta-1 (P08648 895-1049 limits assumed): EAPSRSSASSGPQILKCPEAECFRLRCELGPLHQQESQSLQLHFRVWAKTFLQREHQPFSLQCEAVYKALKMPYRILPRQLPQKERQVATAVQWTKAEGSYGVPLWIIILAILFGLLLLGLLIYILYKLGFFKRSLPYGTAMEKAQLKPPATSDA
Test [3] in a line: Inhibition of human […] integrin expressed in human Jurkat cells assessed as inhibition of cell adhesion to ICAM1. It counts as cell-based.
Test [4] has as its target T1, Integrin alpha-4/beta-1. Description: Antagonist activity at human alpha4beta1integrin in human Jurkat cells assessed as reduction of VCAM-1-induced ERK1/2 phosphorylation after 60 mins by Western blot analysis. It counts as cell-based. The gist of the method: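 Jurkat cells were serum-starved for 16 h in RPMI-1640 with 1% FBS, then preincubated with compound in suspension for 60 min. They were then kept in suspension or plated on VCAM-1-coated wells, with poly-L-lysine as the nonspecific substrate. After 60 min the cells were lysed and Western blotted for pERK1/2 and total ERK1/2. Densitometry normalized pERK1/2 to tERK1/2 (mean ± SEM, n = 6). IC50 came from a separate concentration series.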

Test [5] concerns the target Integrin alpha-V/beta-3 (Homo sapiens, UniProt P05106+P06756). Description: Inhibition of human alphaVbeta3 integrin expressed in human SK-MEL-24 cells assessed as inhibition of cell adhesion to fibronectin.
Test [6] concerns the target T2, Integrin alpha-4/beta-7 (Homo sapiens, UniProt P13612+P26010).
T2 sequence (P13612 whole entry): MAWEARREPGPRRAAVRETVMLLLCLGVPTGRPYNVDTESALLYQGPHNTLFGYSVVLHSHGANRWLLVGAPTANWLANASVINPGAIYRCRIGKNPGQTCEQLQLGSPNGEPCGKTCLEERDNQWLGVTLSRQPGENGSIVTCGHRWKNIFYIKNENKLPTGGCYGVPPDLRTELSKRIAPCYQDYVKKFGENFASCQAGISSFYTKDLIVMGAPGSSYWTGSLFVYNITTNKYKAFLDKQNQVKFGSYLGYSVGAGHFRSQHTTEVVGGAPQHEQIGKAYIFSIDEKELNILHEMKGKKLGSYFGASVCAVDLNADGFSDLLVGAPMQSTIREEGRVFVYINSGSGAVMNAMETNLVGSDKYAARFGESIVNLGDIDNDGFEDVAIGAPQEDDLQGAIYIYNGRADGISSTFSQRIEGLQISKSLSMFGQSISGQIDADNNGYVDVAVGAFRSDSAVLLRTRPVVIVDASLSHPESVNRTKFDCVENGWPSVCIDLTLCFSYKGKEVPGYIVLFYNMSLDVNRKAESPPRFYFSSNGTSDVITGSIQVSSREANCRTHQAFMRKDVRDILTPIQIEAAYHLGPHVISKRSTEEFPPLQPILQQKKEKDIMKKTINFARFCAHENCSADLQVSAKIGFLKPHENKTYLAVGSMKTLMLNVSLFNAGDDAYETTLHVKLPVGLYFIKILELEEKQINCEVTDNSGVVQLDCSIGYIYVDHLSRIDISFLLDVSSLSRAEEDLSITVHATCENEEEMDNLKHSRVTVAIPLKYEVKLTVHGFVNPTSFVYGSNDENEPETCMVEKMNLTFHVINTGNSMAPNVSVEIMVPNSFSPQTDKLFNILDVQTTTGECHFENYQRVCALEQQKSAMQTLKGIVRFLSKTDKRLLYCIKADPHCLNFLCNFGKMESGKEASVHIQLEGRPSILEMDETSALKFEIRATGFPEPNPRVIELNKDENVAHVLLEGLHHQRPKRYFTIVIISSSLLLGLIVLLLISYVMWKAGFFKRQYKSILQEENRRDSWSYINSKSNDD
T2 sequence (P26010 whole entry): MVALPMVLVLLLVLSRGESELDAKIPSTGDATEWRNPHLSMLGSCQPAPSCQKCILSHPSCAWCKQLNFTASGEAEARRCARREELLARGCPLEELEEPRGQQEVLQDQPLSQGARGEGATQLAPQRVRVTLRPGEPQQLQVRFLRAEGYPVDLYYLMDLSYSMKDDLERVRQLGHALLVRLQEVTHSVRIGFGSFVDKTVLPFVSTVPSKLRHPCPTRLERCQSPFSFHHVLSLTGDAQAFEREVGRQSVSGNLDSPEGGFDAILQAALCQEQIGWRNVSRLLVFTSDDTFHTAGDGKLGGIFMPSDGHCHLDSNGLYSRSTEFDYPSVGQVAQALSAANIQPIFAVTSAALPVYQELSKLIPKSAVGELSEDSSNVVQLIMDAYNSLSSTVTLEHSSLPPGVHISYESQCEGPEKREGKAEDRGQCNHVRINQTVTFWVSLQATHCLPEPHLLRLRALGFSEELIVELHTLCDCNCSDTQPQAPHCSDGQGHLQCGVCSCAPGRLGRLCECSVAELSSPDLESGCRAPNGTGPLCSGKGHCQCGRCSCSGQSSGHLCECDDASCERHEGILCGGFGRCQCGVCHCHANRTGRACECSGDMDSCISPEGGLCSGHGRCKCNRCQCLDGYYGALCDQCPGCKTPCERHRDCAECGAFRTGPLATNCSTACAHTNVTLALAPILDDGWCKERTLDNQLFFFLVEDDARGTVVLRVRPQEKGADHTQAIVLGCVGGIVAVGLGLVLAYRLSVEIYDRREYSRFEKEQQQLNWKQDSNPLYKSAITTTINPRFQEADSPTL
The test can be described thus: Inhibition of human alpha4beta7 integrin expressed in human RPMI8866 cells assessed as inhibition of cell adhesion to MadCam1. The format is cell-based. An outline of the steps:
as §1

pIC50: −log10 of the molar value.

Chain of Integrin alpha-V/beta-3 (P05106 27-788 limits assumed): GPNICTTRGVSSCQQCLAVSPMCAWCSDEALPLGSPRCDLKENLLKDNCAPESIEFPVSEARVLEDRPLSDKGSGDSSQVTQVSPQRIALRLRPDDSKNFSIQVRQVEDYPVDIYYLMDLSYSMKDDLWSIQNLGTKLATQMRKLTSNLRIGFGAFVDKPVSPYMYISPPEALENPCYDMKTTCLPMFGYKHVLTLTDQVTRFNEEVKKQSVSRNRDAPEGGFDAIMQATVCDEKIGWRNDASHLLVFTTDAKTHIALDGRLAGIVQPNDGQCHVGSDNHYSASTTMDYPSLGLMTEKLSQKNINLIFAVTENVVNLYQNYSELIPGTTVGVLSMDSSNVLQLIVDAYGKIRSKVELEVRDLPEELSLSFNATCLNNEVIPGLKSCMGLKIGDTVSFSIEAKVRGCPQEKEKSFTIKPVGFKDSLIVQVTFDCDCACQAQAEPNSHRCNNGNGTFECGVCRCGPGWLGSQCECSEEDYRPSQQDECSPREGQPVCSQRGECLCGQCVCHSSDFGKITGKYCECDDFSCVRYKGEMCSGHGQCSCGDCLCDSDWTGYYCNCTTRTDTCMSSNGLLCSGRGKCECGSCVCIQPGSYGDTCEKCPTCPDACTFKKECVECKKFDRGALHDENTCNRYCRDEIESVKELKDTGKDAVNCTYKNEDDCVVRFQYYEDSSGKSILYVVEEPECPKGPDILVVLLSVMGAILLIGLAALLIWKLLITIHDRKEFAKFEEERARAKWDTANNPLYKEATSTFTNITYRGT
Chain of Integrin alpha-V/beta-3 (P06756 31-889 limits assumed): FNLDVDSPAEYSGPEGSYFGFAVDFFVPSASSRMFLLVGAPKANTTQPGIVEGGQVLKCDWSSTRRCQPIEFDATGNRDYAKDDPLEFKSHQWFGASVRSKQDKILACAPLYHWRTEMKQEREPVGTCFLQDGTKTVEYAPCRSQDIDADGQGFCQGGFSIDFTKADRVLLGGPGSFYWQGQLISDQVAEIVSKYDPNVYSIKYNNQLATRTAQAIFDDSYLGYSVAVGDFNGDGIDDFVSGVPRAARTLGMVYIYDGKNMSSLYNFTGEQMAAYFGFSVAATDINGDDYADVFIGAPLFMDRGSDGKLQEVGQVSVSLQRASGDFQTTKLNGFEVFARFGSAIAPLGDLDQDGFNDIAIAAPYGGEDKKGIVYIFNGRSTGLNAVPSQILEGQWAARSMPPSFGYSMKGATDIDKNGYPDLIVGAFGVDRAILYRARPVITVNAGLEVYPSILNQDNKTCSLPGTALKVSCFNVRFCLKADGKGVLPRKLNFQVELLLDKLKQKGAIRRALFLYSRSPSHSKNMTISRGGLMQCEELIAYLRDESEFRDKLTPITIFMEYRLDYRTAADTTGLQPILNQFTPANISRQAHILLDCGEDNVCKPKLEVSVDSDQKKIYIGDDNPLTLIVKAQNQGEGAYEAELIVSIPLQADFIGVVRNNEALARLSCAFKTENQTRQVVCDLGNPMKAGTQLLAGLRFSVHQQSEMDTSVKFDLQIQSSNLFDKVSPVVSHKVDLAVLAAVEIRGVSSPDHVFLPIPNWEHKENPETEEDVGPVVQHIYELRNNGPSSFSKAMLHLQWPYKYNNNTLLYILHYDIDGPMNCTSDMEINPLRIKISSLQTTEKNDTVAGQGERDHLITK
Chain of Integrin alpha-V/beta-3 (P06756 891-1048 limits assumed): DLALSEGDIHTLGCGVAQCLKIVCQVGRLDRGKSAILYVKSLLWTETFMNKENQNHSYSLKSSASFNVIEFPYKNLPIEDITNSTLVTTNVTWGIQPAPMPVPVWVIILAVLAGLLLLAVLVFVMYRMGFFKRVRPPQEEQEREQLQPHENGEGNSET

With `Cc1ccccc1NC(=O)N1CC=C(C(=O)NCc2ccc(NC(=O)CC(=O)O)cc2)[C@@H]1C(C)C`, the negative logarithm of the IC50 (pIC50) in test [1] was 6.96.

With `Cc1ccccc1NC(=O)N1CC=C(C(=O)NCc2ccc(NC(=O)CC(=O)O)cc2)[C@H]1C(C)C`, the pIC50 in test [1] is 6.60.

Take `Cc1ccccc1NC(=O)Nc1ccc(CNC(=O)C2=CCN(C(=O)CC(=O)O)[C@H]2C(C)C)cc1`: the negative logarithm of the IC50 (pIC50) in test [1] was under 6.00.

In the case of `Cc1ccccc1NC(=O)Nc1ccc(CNC(=O)C2=CCN(C(=O)CC(=O)O)[C@@H]2C(C)C)cc1`, the negative-log IC50 (pIC50) in test [2] is under 6.00; in test [3], under 6.00; in test [4], 8.00; in test [5], under 6.00; in test [6], 6.57; in test [1], 8.00.

Take `Cc1ccccc1NC(=O)Nc1ccc(CNC(=O)C2=CCN(C(=O)CC(=O)O)[C@H]2C2CCCCC2)cc1`: in test [1], the pIC50 is under 6.00.

On to `Cc1ccccc1NC(=O)Nc1ccc(CNC(=O)C2=CCN(C(=O)CC(=O)O)[C@@H]2C2CCCCC2)cc1`, for which the pIC50 in test [2] is under 6.00; in test [3], under 6.00; in test [4], 6.88; in test [5], under 6.00; in test [6], 6.46; in test [1], 7.21.

In general, pIC50 refers to the negative decadic logarithm of the IC50, by convention in mol/L.
